Experimental data as given in ChEMBL document CHEMBL4765409, “Synthesis and biological evaluation of geniposide derivatives as potent and selective PTPlB inhibitors” (Eur J Med Chem, 2020).
pIC50: −log10 of the molar value.

Key:
[1] = target: T1, Tyrosine-protein phosphatase non-receptor type 1 (Homo sapiens, UniProt P18031); assay: Inhibition of recombinant human PTP1B using pNPP as substrate measured after 30 mins
T1 sequence (P18031 whole entry): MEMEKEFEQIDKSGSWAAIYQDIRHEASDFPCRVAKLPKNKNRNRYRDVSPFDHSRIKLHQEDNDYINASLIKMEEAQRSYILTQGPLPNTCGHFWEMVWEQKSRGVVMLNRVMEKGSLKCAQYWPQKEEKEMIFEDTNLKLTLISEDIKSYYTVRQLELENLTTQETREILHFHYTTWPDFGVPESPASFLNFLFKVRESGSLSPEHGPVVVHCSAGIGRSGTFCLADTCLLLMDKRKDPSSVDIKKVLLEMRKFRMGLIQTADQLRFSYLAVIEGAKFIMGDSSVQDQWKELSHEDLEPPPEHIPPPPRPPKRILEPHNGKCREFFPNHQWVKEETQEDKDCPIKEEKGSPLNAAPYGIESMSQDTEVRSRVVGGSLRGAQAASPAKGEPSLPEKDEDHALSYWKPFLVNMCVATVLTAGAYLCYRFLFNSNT
Method in brief: (§1)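 75 nM recombinant enzyme (PTP1B, TCPTP or SHP2) with 2.5 mM pNPP in 10 mM Tris, 25 mM NaCl, 1 mM EDTA, pH 7.1; compounds added from DMSO. Reaction run 30 min at room temperature, stopped with 2.0 N NaOH, pNP read at 405 nm. Sodium vanadate as positive control. IC50 from enzyme progress curves; means of triplicates, repeated twice.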

[2] = target: T2, Tyrosine-protein phosphatase non-receptor type 2 (Homo sapiens, UniProt P17706); assay: Inhibition of recombinant human TCPTP using pNPP as substrate measured after 30 mins; method in brief: as §1
T2 sequence (P17706 whole entry): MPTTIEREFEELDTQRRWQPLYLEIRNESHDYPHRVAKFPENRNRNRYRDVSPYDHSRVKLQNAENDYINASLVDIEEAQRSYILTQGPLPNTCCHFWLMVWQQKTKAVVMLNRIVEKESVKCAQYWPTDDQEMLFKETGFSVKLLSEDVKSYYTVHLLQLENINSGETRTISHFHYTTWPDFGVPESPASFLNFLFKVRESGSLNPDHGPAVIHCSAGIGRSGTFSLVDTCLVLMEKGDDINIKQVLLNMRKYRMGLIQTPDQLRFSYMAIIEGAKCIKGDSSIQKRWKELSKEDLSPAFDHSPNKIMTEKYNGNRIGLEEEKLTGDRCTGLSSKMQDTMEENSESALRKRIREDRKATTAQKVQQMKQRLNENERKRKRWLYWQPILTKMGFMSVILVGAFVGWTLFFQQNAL

[3] = target: T3, Tyrosine-protein phosphatase non-receptor type 11 (Homo sapiens, UniProt Q06124); assay: Inhibition of recombinant SHP2 (unknown origin) using pNPP as substrate measured after 30 mins; method in brief: as §1
T3 sequence (Q06124 whole entry): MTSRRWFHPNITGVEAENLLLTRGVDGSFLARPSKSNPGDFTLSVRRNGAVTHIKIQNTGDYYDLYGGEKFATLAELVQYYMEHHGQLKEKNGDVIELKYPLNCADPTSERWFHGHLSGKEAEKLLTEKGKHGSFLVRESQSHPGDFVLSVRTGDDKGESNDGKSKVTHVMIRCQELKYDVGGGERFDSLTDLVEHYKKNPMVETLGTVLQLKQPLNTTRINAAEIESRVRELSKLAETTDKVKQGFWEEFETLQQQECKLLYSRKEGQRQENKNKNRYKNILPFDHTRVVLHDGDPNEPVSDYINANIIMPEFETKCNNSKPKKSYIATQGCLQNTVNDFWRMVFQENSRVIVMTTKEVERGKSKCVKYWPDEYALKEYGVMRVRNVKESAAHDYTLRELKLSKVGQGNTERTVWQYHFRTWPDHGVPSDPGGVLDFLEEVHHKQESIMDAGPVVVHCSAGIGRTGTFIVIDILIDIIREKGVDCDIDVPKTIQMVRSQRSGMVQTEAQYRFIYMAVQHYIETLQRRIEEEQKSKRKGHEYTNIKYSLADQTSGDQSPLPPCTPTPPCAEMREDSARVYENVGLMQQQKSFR

CHO = assay: Cytotoxicity against CHO cells assessed as reduction in cell viability measured after 24 hrs by MTT assay; assay type: cell-based; details: Cricetulus griseus
Method in brief: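 CHO cells in DMEM with 10% FBS and 1% penicillin-streptomycin, 5% CO2, 37 °C; 5×10^3 cells/well seeded, treated after 24 h with varying compound concentrations for 24 h. MTT then added for 4 h at 37 °C in the dark, medium removed, formazan dissolved in DMSO, OD read at 490 nm.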

[4] = target: T4, Tyrosine-protein phosphatase non-receptor type 1 (Homo sapiens) (UniProt P18031); assay: Inhibition of PTP1B in human HepG2 cells assessed as improvement in insulin-induced 2-NBDG uptake at 5 uM incubated for 24 hrs prior to compound washout followed by insulin stimulation for 20 mins and subsequent 2-NBDG addition measured after 60 mins by FACS analysis relative to control; assay type: cell-based
T4 sequence (whole entry): T1 sequence (P18031 whole entry)
Method in brief: (§2)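 HepG2 cells in DMEM with 10% FBS and 1% penicillin-streptomycin, 5% CO2, 37 °C; 5×10^4 cells/well in 24-well plates. Compound exposure 24 h, then two PBS washes. Stimulated with 100 nM insulin for 20 min, then 50 μM 2-NBDG for 60 min. Uptake read by flow cytometry, FL1 channel; pioglitazone as positive control.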

[5] = target: T4, Tyrosine-protein phosphatase non-receptor type 1 (Homo sapiens); assay: Inhibition of PTP1B in human HepG2 cells assessed as improvement in insulin-induced 2-NBDG uptake at 10 uM incubated for 24 hrs prior to compound washout followed by insulin stimulation for 20 mins and subsequent 2-NBDG addition measured after 60 mins by FACS analysis relative to control; assay type: cell-based; method in brief: as §2
[6] = target: T4, Tyrosine-protein phosphatase non-receptor type 1 (Homo sapiens); assay: Inhibition of PTP1B in human HepG2 cells assessed as improvement in insulin-induced 2-NBDG uptake at 20 uM incubated for 24 hrs prior to compound washout followed by insulin stimulation for 20 mins and subsequent 2-NBDG addition measured after 60 mins by FACS analysis relative to control; assay type: cell-based; method in brief: as §2
CHO (Cricetulus griseus) = assay: Cytotoxicity against Chinese hamster CHO cells assessed as reduction in cell viability measured after 24 hrs by MTT assay
[7] = target: T1, Tyrosine-protein phosphatase non-receptor type 1; assay: Inhibition of recombinant human PTP1B (1 to 322 residues) expressed in Escherichia coli using IR5 (1142 to 1153, pY1146) as substrate by malachite green dye based colorimetric assay

COC(=O)C1=CO[C@@H](OC)[C@@H]2C(CO)=CC[C@H]12
pIC50 [1]: 3.63

O=C(Nc1ccccc1)C1=CO[C@@H](O[C@@H]2O[C@H](CO)[C@@H](O)[C@H](O)[C@H]2O)[C@@H]2C(CO)=CC[C@H]12
pIC50 [1]: < 4.00

CCOS(=O)(=O)/C=C/c1ccc(OCC2=CC[C@@H]3C(C(=O)Nc4ccc(Oc5ccc(Br)cc5Cl)cc4)=CO[C@@H](OCc4ccccc4)[C@H]23)cc1
pIC50 [1]: 6.39
pIC50 [2]: 5.89
pIC50 [3]: 5.40
pIC50 (CHO): < 3.70
inhibition [4]: 43.8%
inhibition [5]: 68.3%
inhibition [6]: 64.4%
pIC50 (CHO (Cricetulus griseus)): < 3.70

O=C(Nc1ccc(Oc2ccccc2)cc1)C1=CO[C@@H](O[C@@H]2O[C@H](COCc3ccccc3)[C@@H](OCc3ccccc3)[C@H](OCc3ccccc3)[C@H]2OCc2ccccc2)[C@@H]2C(COCc3ccccc3)=CC[C@H]12
pIC50 [1]: 6.40
pIC50 (CHO): < 3.70
pIC50 (CHO (Cricetulus griseus)): < 3.70

CCOS(=O)(=O)/C=C/c1ccc(OCC2=CC[C@@H]3C(C(=O)Nc4ccc(Oc5ccc(Br)cc5Cl)cc4)=CO[C@@H](OC)[C@H]23)cc1
pIC50 [1]: 5.98
pIC50 (CHO): < 3.70
pIC50 (CHO (Cricetulus griseus)): < 3.70

CC(C)(C)c1ccc(Oc2ccc(NC(=O)C3=CO[C@@H](O[C@@H]4O[C@H](CO)[C@@H](O)[C@H](O)[C@H]4O)[C@@H]4C(CO)=CC[C@H]34)cc2)cc1
pIC50 [1]: 4.75
pIC50 [2]: < 4.00
pIC50 [3]: < 4.00

CCO[C@@H]1OC=C(C(=O)OC)[C@H]2CC=C(CO)[C@@H]12
pIC50 [1]: 4.19

CCOS(=O)(=O)/C=C/c1ccc(OCC2=CC[C@@H]3C(C(=O)Nc4ccc(Oc5ccccc5)cc4)=CO[C@@H](OCc4ccccc4)[C@H]23)cc1
pIC50 [1]: 6.00
pIC50 (CHO): 4.21
pIC50 (CHO (Cricetulus griseus)): < 3.70

CCOS(=O)(=O)/C=C/c1ccc(OCC2=CC[C@@H]3C(C(=O)Nc4ccc(Oc5ccccc5)cc4)=CO[C@@H](OC)[C@H]23)cc1
pIC50 [1]: 5.57
pIC50 (CHO): < 3.70
pIC50 (CHO (Cricetulus griseus)): < 3.70

O=C(O)C1=CO[C@@H](O[C@@H]2O[C@H](COCc3ccccc3)[C@@H](OCc3ccccc3)[C@H](OCc3ccccc3)[C@H]2OCc2ccccc2)[C@@H]2C(COCc3ccccc3)=CC[C@H]12
pIC50 [1]: 6.42
pIC50 [2]: 5.88
pIC50 [3]: 5.48
pIC50 (CHO): < 3.70
pIC50 (CHO (Cricetulus griseus)): < 3.70

O=C(Nc1ccc(Oc2ccccc2)cc1)C1=CO[C@@H](O[C@@H]2O[C@H](CO)[C@@H](O)[C@H](O)[C@H]2O)[C@@H]2C(CO)=CC[C@H]12
pIC50 [1]: 4.60

O=C1C[C@@H](O[C@@H]2O[C@H](CO)[C@@H](O)[C@H](O)[C@H]2O)CO1
pIC50 [1]: 5.24
pIC50 [2]: < 4.30
pIC50 [3]: < 4.30
pIC50 [7]: 5.29

CCOS(=O)(=O)/C=C/c1ccc(OCC2=CC[C@@H]3C(C(=O)OC)=CO[C@@H](OCc4ccccc4)[C@H]23)cc1
pIC50 [1]: 4.88

CCc1ccc(CCOc2ccc(CC3SC(=O)NC3=O)cc2)nc1 (stereo not drawn)
inhibition [4]: 33.8%
inhibition [5]: 46%
inhibition [6]: 63.5%

O=C(Nc1ccccc1F)C1=CO[C@@H](O[C@@H]2O[C@H](CO)[C@@H](O)[C@H](O)[C@H]2O)[C@@H]2C(CO)=CC[C@H]12
pIC50 [1]: 4.68

CCc1ccccc1NC(=O)C1=CO[C@@H](O[C@@H]2O[C@H](CO)[C@@H](O)[C@H](O)[C@H]2O)[C@@H]2C(CO)=CC[C@H]12
pIC50 [1]: 4.74
pIC50 [2]: < 4.00
pIC50 [3]: < 4.00

COc1ccccc1NC(=O)C1=CO[C@@H](O[C@@H]2O[C@H](CO)[C@@H](O)[C@H](O)[C@H]2O)[C@@H]2C(CO)=CC[C@H]12
pIC50 [1]: 4.29

CCOS(=O)(=O)/C=C/c1ccc(OCC2=CC[C@@H]3C(C(=O)Nc4ccc(Oc5ccc(-c6ccccc6)cc5)cc4)=CO[C@@H](OC)[C@H]23)cc1
pIC50 [1]: 6.37
pIC50 [2]: 6.02
pIC50 [3]: 5.91
pIC50 (CHO): < 3.70
inhibition [4]: 38.6%
inhibition [5]: 68%
inhibition [6]: 69.6%
pIC50 (CHO (Cricetulus griseus)): < 3.70

O=C(Nc1ccc(-c2ccccc2)cc1)C1=CO[C@@H](O[C@@H]2O[C@H](CO)[C@@H](O)[C@H](O)[C@H]2O)[C@@H]2C(CO)=CC[C@H]12
pIC50 [1]: 4.66

COC(=O)C1=CO[C@@H](OCc2ccccc2)[C@@H]2C(CO)=CC[C@H]12
pIC50 [1]: 4.39

CCOS(=O)(=O)/C=C/c1ccc(OCC2=CC[C@@H]3C(C(=O)Nc4ccc(Oc5ccc6ccccc6c5)cc4)=CO[C@@H](OC)[C@H]23)cc1
pIC50 [1]: 6.12
pIC50 (CHO): < 3.70
pIC50 (CHO (Cricetulus griseus)): < 3.70

CCOS(=O)(=O)/C=C/c1ccc(CNC(=O)C2=CO[C@@H](O[C@@H]3O[C@H](COCc4ccccc4)[C@@H](OCc4ccccc4)[C@H](OCc4ccccc4)[C@H]3OCc3ccccc3)[C@@H]3C(COCc4ccccc4)=CC[C@H]23)cc1
pIC50 [1]: 6.46
pIC50 (CHO): < 3.70
inhibition [4]: 43.4%
inhibition [5]: 36.5%
inhibition [6]: 49.8%
pIC50 (CHO (Cricetulus griseus)): < 3.70

COC(=O)C1=CO[C@@H](O[C@@H]2O[C@H](COCc3ccccc3)[C@@H](OCc3ccccc3)[C@H](OCc3ccccc3)[C@H]2OCc2ccccc2)[C@@H]2C(COCc3ccccc3)=CC[C@H]12
pIC50 [1]: 6.17
pIC50 (CHO): 4.38
pIC50 (CHO (Cricetulus griseus)): < 3.70

COC(=O)C1=CO[C@@H](O[C@@H]2O[C@H](CO)[C@@H](O)[C@H](O)[C@H]2O)[C@@H]2C(CO)=CC[C@H]12 [GENIPOSIDE]
pIC50 [1]: < 3.30
pIC50 [2]: < 3.30
pIC50 [3]: < 3.30

COC(=O)C1=CO[C@@H](O)[C@@H]2C(CO)=CC[C@H]12 [GENIPIN]
pIC50 [1]: < 3.30
pIC50 [2]: < 3.30
pIC50 [3]: < 3.30
